Test [1] relates to Mus musculus. The test is described as follows: Protection activity against Foxp3-DTR expressing C57BL/6 autoimmune mouse model assessed as decrease in number of Ki67+ cells at 150 mg/kg after 8 days of Dtx treatment for 5 days. It counts as functional, organism-based. The note with it: time 5.0 day. Summed up:
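Foxp3-DTR mice were given DTx, and 150 mg/kg inhibitor was started on day 8 after DTx initiation. Ki67+ dividing CD19+ B, CD4+ and CD8+ T cells in lymph nodes were measured per mouse. Two experiments, n = 4–15, unpaired Student's t test.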

Test [2] addresses T1, Histone-lysine N-methyltransferase EZH1 (Homo sapiens, UniProt Q92800).
T1 sequence (Q92800 whole entry): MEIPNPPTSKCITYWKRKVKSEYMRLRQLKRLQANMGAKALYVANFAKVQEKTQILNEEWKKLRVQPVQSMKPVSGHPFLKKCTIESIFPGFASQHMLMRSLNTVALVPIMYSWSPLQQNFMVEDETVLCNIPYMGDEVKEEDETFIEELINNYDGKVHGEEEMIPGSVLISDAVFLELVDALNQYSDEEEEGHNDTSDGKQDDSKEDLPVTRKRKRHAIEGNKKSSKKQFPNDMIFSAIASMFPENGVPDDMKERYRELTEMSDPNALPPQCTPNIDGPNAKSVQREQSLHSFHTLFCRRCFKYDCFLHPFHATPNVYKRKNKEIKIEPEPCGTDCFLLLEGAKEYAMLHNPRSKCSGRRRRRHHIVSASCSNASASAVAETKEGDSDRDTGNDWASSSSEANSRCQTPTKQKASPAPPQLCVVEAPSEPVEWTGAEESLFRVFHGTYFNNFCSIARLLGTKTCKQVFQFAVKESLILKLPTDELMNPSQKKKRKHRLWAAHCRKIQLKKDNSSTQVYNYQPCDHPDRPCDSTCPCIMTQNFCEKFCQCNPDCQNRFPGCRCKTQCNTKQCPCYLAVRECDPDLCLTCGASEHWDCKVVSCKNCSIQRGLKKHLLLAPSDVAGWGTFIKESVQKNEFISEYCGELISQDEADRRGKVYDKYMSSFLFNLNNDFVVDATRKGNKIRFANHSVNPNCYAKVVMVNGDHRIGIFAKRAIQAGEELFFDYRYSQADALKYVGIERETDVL
The test is described as follows: Inhibition of human EZH1.

The subject of test [3] is CD4+ T cell. In words: Down-regulation of Erk phosphorylation in human CD4+ T cell upto 50 uM in the presence of PMA by Western blotting analysis. The test is classed as functional, cell-based. Summed up:
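Purified CD4+ T cells in DMSO or inhibitor were given prewarmed medium with 5 ng/ml PMA for 10 min at 37°C and lysed in 0.5% NP-40 buffer. pErk1/2 (T202/Y204) was detected by Western blot and normalized to total Erk1/2. Three independent experiments.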
On the technique in general: A western blot detects proteins with antibodies after separation by electrophoresis.

Test [4] relates to CD4+ T cell. The test is described as follows: Anti-proliferative activity against TCR induced mouse CD4+ T cell.
Test [5] addresses T2, Histone-lysine N-methyltransferase EZH1 (Homo sapiens) (UniProt Q92800).
T2 sequence (whole entry): T1 sequence (Q92800 whole entry)
In words: Inhibition of Ezh1 in human CD4+ T cell by mass spectrometry analysis. It counts as cell-based.

Test [6] relates to Mus musculus. The test is described as follows: Antiinflammatory activity in Foxp3-DTR expressing C57BL/6 autoimmune mouse model assessed as decrease in macrophages at 150 mg/kg after 8 days of Dtx treatment for 5 days. The test is classed as functional, organism-based. The note with it: time 5.0 day. Summed up: (§1)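 Foxp3-DTR mice were depleted of Treg cells by DTx injection. They received 150 mg/kg inhibitor either together with DTx or starting on day 8 after DTx began. Total cells and T cells, B cells, granulocytes and macrophages in secondary lymphoid organs were counted.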

For test [7], the system named is Mus musculus. The test is described as follows: Protection against Foxp3-DTR expressing C57BL/6 autoimmune mouse model assessed as prevention of regulatory t cell depletion at 150 mg/kg after 8 days of Dtx treatment for 5 days. It counts as functional, organism-based. The note with it: time 5.0 day. In outline: (§2)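 Foxp3-DTR mice were given DTx to deplete Treg cells, with 150 mg/kg inhibitor either at the same time or from day 8 onward. Splenic Foxp3+ Treg frequency was measured, spleen and lymph node size was photographed, and total lymphoid cells in lymph nodes were counted per mouse.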

The test system of test [8] is Mus musculus. The test is described as follows: Antiinflammatory activity in Foxp3-DTR expressing C57BL/6 autoimmune mouse model assessed as decrease in B-cells at 150 mg/kg after 8 days of Dtx treatment for 5 days. The note with it: time 5.0 day. The test is classed as functional, organism-based. In outline:
as §1

In test [9] the test system is Mus musculus. In words: Antiinflammatory activity in Foxp3-DTR expressing C57BL/6 autoimmune mouse model assessed as decrease in granulocytes at 150 mg/kg after 8 days of Dtx treatment for 5 days. It counts as functional, organism-based. The note with it: time 5.0 day. In outline:
as §1

For test [10], the system named is CD4+ T cell. In words: Downregulation of Erk phosphorylation in TCR-triggered human CD4+ T cell at 10 uM by Western blotting analysis. The test is classed as functional, cell-based. Summed up: (§3)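 Purified CD4+ T cells in DMSO or inhibitor were coated with 10 μg/ml anti-CD3 and 2.5 μg/ml anti-CD28 on ice for 20 min. They were cross-linked with 20 μg/ml anti-hamster IgG for 2 or 10 min at 37°C, then lysed in 0.5% NP-40 buffer. pErk1/2 (T202/Y204) was read by Western blot and normalized to total Erk. Three independent experiments.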

In test [11] the test system is Mus musculus. The test is described as follows: Protection against Foxp3-DTR expressing C57BL/6 autoimmune mouse model assessed as reversal of splenomegaly at 150 mg/kg after 8 days of Dtx treatment for 5 days. It counts as functional, organism-based. The note with it: time 5.0 day. In outline:
as §2

Test [12] relates to Mus musculus. The test is described as follows: Antiinflammatory activity in Foxp3-DTR expressing C57BL/6 autoimmune mouse model assessed as decrease in T-cells at 150 mg/kg after 8 days of Dtx treatment for 5 days. The test is classed as functional, organism-based. The note with it: time 5.0 day. In outline:
as §1

Test [13] relates to CD4+ T cell. In words: Down-regulation of Erk phosphorylation in human CD4+ T cell upto 50 uM by Western blotting analysis. The test is classed as functional, cell-based. Summed up:
as §3

Test [14] concerns CD4+ T cell. The test is described as follows: Down-regulation of Erk phosphorylation in TCR-triggered human CD4+ T cell by Western blotting analysis. It counts as functional, cell-based. In outline: as §3
The target in test [15] is Histone-lysine N-methyltransferase EZH2 (Homo sapiens) (UniProt Q15910). In words: Inhibition of EZH2 (unknown origin) at 45 nM.
Test [16] deals with CD4+ T cell. In words: Down-regulation of Mek1/2 at S217/221 phosphorylation in TCR-triggered human CD4+ T cell at 10 uM by Western blotting analysis. The test is classed as functional, cell-based. In outline: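 CD4+ T cells in DMSO or 10 µM inhibitor were stimulated with anti-CD3 plus anti-CD28 antibodies. pMek1/2 (S217/221) was measured by Western blot and normalized to total Mek1. Three independent experiments.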

For test [17], the system named is CD4+ T cell. In words: Effect on Erk phosphorylation in TCR-triggered human CD4+ T cell at 10 uM by Western blotting analysis. It counts as functional, cell-based. In outline:
as §3

Test [18] addresses T2, Histone-lysine N-methyltransferase EZH1 (Homo sapiens). The test is described as follows: Inhibition of EZH1 (unknown origin) at 2 nM.

The source made the active and inactive calls. No cut-off for these calls is given here.

Chain of Histone-lysine N-methyltransferase EZH2 (Homo sapiens) (Q15910 whole entry, looked up): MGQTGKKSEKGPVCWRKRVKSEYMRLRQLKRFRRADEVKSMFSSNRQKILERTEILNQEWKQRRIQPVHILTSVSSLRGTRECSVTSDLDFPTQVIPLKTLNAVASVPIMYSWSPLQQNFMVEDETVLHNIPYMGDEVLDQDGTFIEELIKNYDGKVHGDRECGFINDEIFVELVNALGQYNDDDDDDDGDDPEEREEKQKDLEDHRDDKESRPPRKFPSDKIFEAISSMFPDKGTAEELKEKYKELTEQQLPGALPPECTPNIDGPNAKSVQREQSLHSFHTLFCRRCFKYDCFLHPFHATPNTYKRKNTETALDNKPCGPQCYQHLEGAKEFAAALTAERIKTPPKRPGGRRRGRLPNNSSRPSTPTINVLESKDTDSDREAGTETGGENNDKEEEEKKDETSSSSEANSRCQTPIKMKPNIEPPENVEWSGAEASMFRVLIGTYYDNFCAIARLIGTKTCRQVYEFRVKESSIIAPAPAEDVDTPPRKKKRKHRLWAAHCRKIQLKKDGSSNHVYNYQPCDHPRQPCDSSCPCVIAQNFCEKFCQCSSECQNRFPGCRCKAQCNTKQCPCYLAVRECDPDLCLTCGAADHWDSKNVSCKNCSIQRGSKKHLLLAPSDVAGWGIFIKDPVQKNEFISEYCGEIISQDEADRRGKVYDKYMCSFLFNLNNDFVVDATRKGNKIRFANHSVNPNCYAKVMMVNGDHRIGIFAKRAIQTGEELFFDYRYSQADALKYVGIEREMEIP

With `Cc1cc(C)c(CNC(=O)c2cc(-c3ccc(N4CCN(C)CC4)nc3)cc3c2c(C)cn3C(C)C)c(=O)[nH]1`, the outcome in the test with Mus musculus [1], in the test on CD4+ T cell [4], in the test with Mus musculus [6], with Mus musculus [7], in the test on Mus musculus [8] and in the test on Mus musculus [9] was Active. The outcome with CD4+ T cell [10], in the test on Mus musculus [11], in the test on Mus musculus [12] and in the test on CD4+ T cell [13] was Active. For the same compound, the IC50 (usually the concentration needed to halve the response being measured) in [2] was found to be 0.633 µM. For the same compound, the outcome with CD4+ T cell [3] was inactive. In addition, the inhibition result in [5] was “Active”.
`CCCc1cc(C)n(C)c(=O)c1CN(C)C(=O)c1cc(-c2ccc(N3CCN(C(C)C)CC3)nc2)cc2c1cnn2C(C)C`: in the test with CD4+ T cell [14], the outcome was inactive.
Turning to `CCCc1cc(C)[nH]c(=O)c1CNC(=O)c1cc(-c2ccc(N3CCN(C(C)C)CC3)nc2)cc2c1cnn2C(C)C`, the outcome in the test on CD4+ T cell [14], in the test on CD4+ T cell [16] and in the test on CD4+ T cell [17] was Active. Besides, the inhibition entry in [15] and in test [18] was “Active” in each case.

The values are drawn from ChEMBL document CHEMBL5712081, “Signaling function of PRC2 is essential for TCR-driven T cell responses” (J Exp Med, 2018).
